In assay [1] the test system is Staphylococcus aureus. As to the kind of experiment: Antibacterial activity against Staphylococcus aureus expressing aminoglycoside-6'-N-acetyltransferase/2''-O-phosphoryltransferase after 24 hrs by geometric microdilution method. The format is functional. The gist of the method:
(§1)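 Broth cultures were incubated in plates at 37 °C, and growth was read as absorbance at 650 nm after 1, 4, 7 and 24 h. Ampicillin (16 mg/L) was the positive control and DMSO the negative control. Each MIC (μg/mL) is the average of at least three determinations.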
A general note: In broth dilution the organism is exposed to a series of concentrations in liquid medium.

Assay [2] concerns Staphylococcus aureus. Kind of assay: Antibacterial activity against Staphylococcus aureus expressing aminoglycoside-3'-O-phosphoryltransferase after 24 hrs by geometric microdilution method. The format is functional. The gist of the method:
as §1

In assay [3] the test system is Staphylococcus aureus. Kind of assay: Antibacterial activity against fluoroquinolone-resistant Staphylococcus aureus 1199B expressing NorA efflux pump after 24 hrs by geometric microdilution method. The format is functional. The gist of the method:
as §1

For assay [4], the system named is Staphylococcus aureus. As to the kind of experiment: Antibacterial activity against Staphylococcus aureus expressing aminoglycoside-[…] after 24 hrs by geometric microdilution method. The format is functional. The gist of the method:
as §1

For assay [5], the system named is Staphylococcus aureus. Kind of assay: microbe, parasite or virus in culture. The conditions noted are these: ATCC 25923, 24 h.
The test system of assay [6] is Staphylococcus aureus. As to the kind of experiment: Antibacterial activity against vancomycin-resistant Staphylococcus aureus VRS2 after 24 hrs by geometric microdilution method. The format is functional. An outline of the steps:
as §1

The subject of assay [7] is Escherichia coli. As to the kind of experiment: Antibacterial activity against Escherichia coli PAZ505H8101 expressing AAC6'-1B after 24 hrs by geometric microdilution method. The format is functional.
The subject of the next assay is Klebsiella pneumoniae. Kind of assay: Antibacterial activity against Klebsiella pneumoniae ATCC 700603 after 24 hrs by geometric microdilution method. The format is functional.
Assay [8] concerns Pseudomonas aeruginosa. As to the kind of experiment: Antibacterial activity against Pseudomonas aeruginosa ATCC 27853 after 24 hrs by geometric microdilution method. The format is functional.
Assay [9] has as its system Pseudomonas aeruginosa. As to the kind of experiment: Antibacterial activity against Pseudomonas aeruginosa PA22 (PT629) expressing MexXY after 24 hrs by geometric microdilution method. The format is functional.
For assay [10], the system named is Staphylococcus aureus. As to the kind of experiment: Antibacterial activity against healthcare-acquired methicillin-resistant Staphylococcus aureus ATCC 33592 after 24 hrs by geometric microdilution method. The format is functional. The gist of the method: as §1
Assay [11] relates to Pseudomonas aeruginosa. Kind of assay: Antibacterial activity against Pseudomonas aeruginosa F03 expressing AAC6'-2A after 24 hrs by geometric microdilution method. The format is functional.
The subject of assay [12] is Escherichia coli. Kind of assay: Antibacterial activity against Escherichia coli L58058.1 expressing ANT2''-1A after 24 hrs by geometric microdilution method. The format is functional.
The subject of assay [13] is Acinetobacter lwoffii. Kind of assay: Antibacterial activity against Acinetobacter lwoffii AI.88-483 expressing APH3'-6A after 24 hrs by geometric microdilution method. The format is functional.
Assay [14] has as its system Acinetobacter lwoffii. Kind of assay: Antibacterial activity against Acinetobacter lwoffii ATCC 17925 after 24 hrs by geometric microdilution method. The format is functional. The note with it: ATCC 17925, 24 h.
For assay [15], the system named is Escherichia coli. As to the kind of experiment: microbe, parasite or virus in culture. The conditions noted are these: ATCC 25922, 24 h.
The test system of assay [16] is Staphylococcus aureus. As to the kind of experiment: Antibacterial activity against 14- and 15-membered macrolide-resistant Staphylococcus aureus expressing MsrA efflux pump after 24 hrs by geometric microdilution method. The format is functional. An outline of the steps:
as §1

≈ marks a conversion by molar mass, not a printed value. Where only a bound is given, the exact number is not on record here.

For `NC[C@H]1O[C@H](O[C@H]2[C@H](O)[C@@H](OCc3ccccc3)[C@H](N)C[C@@H]2N)[C@H](N)[C@@H](OCc2ccccc2)[C@@H]1O`, the MIC against Staphylococcus aureus [1], against Staphylococcus aureus [2], with Staphylococcus aureus [3], with Staphylococcus aureus [4] and against Staphylococcus aureus [5] was above 128 µg/mL throughout.

Turning to GENTAMICIN, the MIC in the assay with Staphylococcus aureus [6] was 32 µg/mL; in the assay with Escherichia coli [7] it was 1 µg/mL; in the assay on Klebsiella pneumoniae it was 8 µg/mL; against Pseudomonas aeruginosa [8], 1 µg/mL; in the assay with Pseudomonas aeruginosa [9], 4 µg/mL; with Staphylococcus aureus [10], 1 µg/mL. The MIC with Pseudomonas aeruginosa [11] is above 128 µg/mL; in the assay on Escherichia coli [12], 64 µg/mL; with Acinetobacter lwoffii [13] it was 4 µg/mL.

As for `NC[C@H]1O[C@H](O[C@H]2[C@H](O)[C@@H](O[C@H]3O[C@H](CO)[C@@H](O)[C@H](N)[C@H]3O)[C@H](N)C[C@@H]2N)[C@H](N)C[C@@H]1O` [TOBRAMYCIN], the MIC came to 32 µg/mL (≈ 68.4 µM) against Escherichia coli [7] (PAZ505H8101, 24 h); 4 µg/mL (≈ 8.56 µM) in the assay on Klebsiella pneumoniae (ATCC 700603, 24 h); 0.5 µg/mL (≈ 1.07 µM) against Acinetobacter lwoffii [14]; 0.5 µg/mL (≈ 1.07 µM) against Pseudomonas aeruginosa [8] (ATCC 27853, 24 h); 1 µg/mL (≈ 2.14 µM) against Pseudomonas aeruginosa [9]; 128 µg/mL (≈ 274 µM) in the assay with Pseudomonas aeruginosa [11] (F03, 24 h). Moreover, the MIC with Escherichia coli [12] (L58058.1, 24 h) was 64 µg/mL (≈ 137 µM); against Acinetobacter lwoffii [13] (AI.88-483, 24 h), 1 µg/mL (≈ 2.14 µM); in the assay on Escherichia coli [15], 0.5 µg/mL (≈ 1.07 µM).

For `CCCCCCCCCCCCCCCCCCO[C@@H]1[C@@H](N)[C@@H](O[C@H]2[C@H](O)[C@@H](OCCCCCCCCCCCCCCCCCC)[C@H](N)C[C@@H]2N)O[C@H](CN)[C@H]1O`, the MIC in the assay with Staphylococcus aureus [6] (VRS2, 24 h) was above 128 µg/mL; against Escherichia coli [7] (PAZ505H8101, 24 h), above 128 µg/mL; with Pseudomonas aeruginosa [8] (ATCC 27853, 24 h), above 128 µg/mL; against Pseudomonas aeruginosa [9], above 128 µg/mL; against Staphylococcus aureus [16], above 128 µg/mL; against Staphylococcus aureus [10] (ATCC 33592, 24 h), above 128 µg/mL. Besides, the MIC in the assay with Staphylococcus aureus [1] was 256 µg/mL (≈ 309 µM); with Staphylococcus aureus [2] it was 128 µg/mL (≈ 155 µM); against Staphylococcus aureus [3], above 128 µg/mL; in the assay with Pseudomonas aeruginosa [11] (F03, 24 h), above 128 µg/mL; with Escherichia coli [12] (L58058.1, 24 h), above 128 µg/mL; against Staphylococcus aureus [4] it was 256 µg/mL (≈ 309 µM). The MIC with Staphylococcus aureus [5] and against Escherichia coli [15] was above 128 µg/mL throughout.

Turning to `NC[C@H]1O[C@H](O[C@H]2[C@H](O)[C@@H](OCCCc3ccc4ccccc4c3)[C@H](N)C[C@@H]2N)[C@H](N)[C@@H](OCCCc2ccc3ccccc3c2)[C@@H]1OCCCc1ccc2ccccc2c1`, the MIC in the assay with Staphylococcus aureus [6] (VRS2, 24 h) was above 128 µg/mL; with Escherichia coli [7] (PAZ505H8101, 24 h), 32 µg/mL (≈ 38.7 µM); against Pseudomonas aeruginosa [8] (ATCC 27853, 24 h), 128 µg/mL (≈ 155 µM); against Pseudomonas aeruginosa [9], 128 µg/mL (≈ 155 µM); against Staphylococcus aureus [16], 32 µg/mL (≈ 38.7 µM); against Staphylococcus aureus [10] (ATCC 33592, 24 h), 128 µg/mL (≈ 155 µM). Besides, the MIC in the assay with Staphylococcus aureus [1] is 64 µg/mL (≈ 77.4 µM); in the assay on Staphylococcus aureus [2], 32 µg/mL (≈ 38.7 µM); against Staphylococcus aureus [3], above 128 µg/mL; with Pseudomonas aeruginosa [11] (F03, 24 h), 64 µg/mL (≈ 77.4 µM); against Escherichia coli [12] (L58058.1, 24 h) it was above 128 µg/mL; in the assay on Staphylococcus aureus [4], 128 µg/mL (≈ 155 µM). In addition, the MIC against Staphylococcus aureus [5] was above 128 µg/mL; in the assay with Escherichia coli [15], 128 µg/mL (≈ 155 µM).

Regarding `CCCCCCCCCCCCCCCCCCO[C@@H]1[C@@H](N)[C@@H](O[C@H]2[C@H](O)[C@@H](O)[C@H](N)C[C@@H]2N)O[C@H](CN)[C@H]1O`, the MIC with Staphylococcus aureus [1], against Staphylococcus aureus [2], against Staphylococcus aureus [3], against Staphylococcus aureus [4] and with Staphylococcus aureus [5] was above 128 µg/mL each time.

As to `NC[C@H]1O[C@H](O[C@H]2[C@H](O)[C@@H](OCc3ccccc3)[C@H](N)C[C@@H]2N)[C@H](N)[C@@H](OCc2ccccc2)[C@@H]1OCc1ccccc1`, the MIC was 64 µg/mL (≈ 108 µM) against Staphylococcus aureus [6] (VRS2, 24 h); above 128 µg/mL against Escherichia coli [7] (PAZ505H8101, 24 h); above 128 µg/mL in the assay with Klebsiella pneumoniae (ATCC 700603, 24 h); above 128 µg/mL in the assay on Acinetobacter lwoffii [14]; above 128 µg/mL in the assay with Pseudomonas aeruginosa [8] (ATCC 27853, 24 h); above 128 µg/mL in the assay on Pseudomonas aeruginosa [9]. Also, the MIC against Staphylococcus aureus [10] (ATCC 33592, 24 h) was above 128 µg/mL; with Staphylococcus aureus [1] it was above 128 µg/mL; in the assay with Staphylococcus aureus [2], above 128 µg/mL; with Staphylococcus aureus [3] it was above 128 µg/mL; with Pseudomonas aeruginosa [11] (F03, 24 h), above 128 µg/mL; in the assay on Escherichia coli [12] (L58058.1, 24 h), above 128 µg/mL. Further, the MIC is above 128 µg/mL in the assay with Staphylococcus aureus [4]; above 128 µg/mL in the assay on Acinetobacter lwoffii [13] (AI.88-483, 24 h); above 128 µg/mL in the assay with Staphylococcus aureus [5]; above 128 µg/mL with Escherichia coli [15].

For the origin of these results see ChEMBL document CHEMBL2429794, “Tuning the antibacterial activity of amphiphilic neamine derivatives and comparison to paromamine homologues” (J Med Chem, 2013).
